Measured values from ChEMBL document CHEMBL1154089, “Novel N-(3-carboxyl-9-benzyl-beta-carboline-1-yl)ethylamino acids: synthesis, anti-tumor evaluation, intercalating determination, 3D QSAR analysis and docking investigation” (Eur J Med Chem, 2009).

Tests used:
[1] = tested on: Mus musculus; experiment: Toxicity in ICR mouse assessed as twitch at > 500 mg/kg, ip after 7 days; assay type: organism-based; parameters: dose 500 mg/kg, route intraperitoneal; settings: in vivo, 168 h
Outline: (§1)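 Mice fasted overnight with free access to water, then given a single i.p. injection of 150, 300 or 500 mg/kg in 0.2 ml of 0.9% saline. Groups of 12 (six male, six female). Animals were watched continuously for up to 7 days for abnormal behaviour (tremor, twitch, jumping, tetanus, supination) or death. They were sacrificed on day 7, and heart, liver and kidneys were checked macroscopically. LD50 was estimated graphically.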

[2] = tested on: HeLa; experiment: Cytotoxicity against human HeLa cells after 48 hrs by MTT assay; assay type: functional, cell-based
Outline: (§2)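 Cells grown in DMEM or RPMI-1640 with 10% FBS plus penicillin/streptomycin. Seeded at 5 × 10^4 cells/ml and given 4 h at 37 °C in 5% CO2 before the medium was replaced with compound (0.1–400 µM, DMSO vehicle; vehicle control 1% DMSO). After 48 h, MTT added (final 0.5 mg/ml) for 4 h. Formazan dissolved in DMSO and read at 570 nm. IC50 is the concentration giving 50% growth inhibition.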

[3] = tested on: Mus musculus; experiment: Toxicity in ICR mouse assessed as heart necropsy at > 500 mg/kg, ip after 7 days; assay type: organism-based; parameters: dose 500 mg/kg, route intraperitoneal; settings: in vivo, 168 h; outline: as §1
[4] = tested on: HL-60; experiment: Cytotoxicity against human HL60 cells after 48 hrs by MTT assay; assay type: functional, cell-based; settings: HL-60, 48 h; outline: as §2
[5] = Cytotoxicity against human MES-SA cells after 48 hrs by MTT assay; assay type: functional, cell-based; outline: as §2
[6] = tested on: Mus musculus; experiment: Toxicity in ICR mouse assessed as jumping at > 500 mg/kg, ip after 7 days; assay type: organism-based; parameters: dose 500 mg/kg, route intraperitoneal; settings: in vivo, 168 h; outline: as §1
[7] = tested on: CCRF S-180; experiment: Antitumor activity against mouse S180 cells xenografted in ICR mouse assessed as inhibition of tumor growth at 89 umol/kg, ip administered 24 hrs after tumor implantation once daily for 7 consecutive days measured after 24 hrs last post dose; assay type: functional; settings: CCRF S-180, ip
Outline: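 S180 solid tumors in male ICR mice (10–12 weeks), 1 × 10^7 cells s.c. at the right armpit. Mice randomized at 24 h, n = 12 per group, and dosed i.p. daily in 0.2 ml 0.9% saline for 7 days. Tumors weighed 24 h after the final dose. Inhibition (%) = [(A − B)/A] × 100, where A is the mean tumor weight of saline controls and B is the mean of the treated group.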

[8] = tested on: Mus musculus; experiment: Toxicity in ICR mouse assessed as liver necropsy at > 500 mg/kg, ip after 7 days; assay type: organism-based; parameters: dose 500 mg/kg, route intraperitoneal; settings: in vivo, 168 h; outline: as §1
[9] = tested on: Mus musculus; experiment: Toxicity in ICR mouse assessed as death at > 500 mg/kg, ip after 7 days; assay type: organism-based; parameters: dose 500 mg/kg, route intraperitoneal; settings: in vivo, 168 h; outline: as §1
[10] = tested on: Mus musculus; experiment: Toxicity in ICR mouse assessed as tetanus at > 500 mg/kg, ip after 7 days; assay type: organism-based; parameters: dose 500 mg/kg, route intraperitoneal; settings: in vivo, 168 h; outline: as §1
[11] = tested on: Mus musculus; experiment: Toxicity in ICR mouse assessed as kidneys necropsy at > 500 mg/kg, ip after 7 days; assay type: organism-based, Kidney; parameters: dose 500 mg/kg, route intraperitoneal; settings: in vivo, 168 h; outline: as §1
[12] = tested on: Mus musculus; experiment: Toxicity in ICR mouse assessed as supination at > 500 mg/kg, ip after 7 days; assay type: organism-based; parameters: dose 500 mg/kg, route intraperitoneal; settings: in vivo, 168 h; outline: as §1
[13] = Cytotoxicity against human H1299 cells after 48 hrs by MTT assay; assay type: functional, cell-based; settings: NCI-H1299, 48 h; outline: as §2
[14] = tested on: CCRF S-180; experiment: Antitumor activity against mouse S180 cells xenografted in ICR mouse assessed as decrease in tumor weight at 89 umol/kg, ip administered 24 hrs after tumor implantation once daily for 7 consecutive days measured after 24 hrs last post dose; assay type: functional
Outline: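 Male ICR mice, 10–12 weeks old. Solid tumors from 1 × 10^7 viable S180 ascites cells in 0.2 ml 0.9% saline, injected s.c. at the right armpit. Random allocation at 24 h, 12 per group. Dosed i.p. daily in 0.2 ml 0.9% saline for 7 days. Saline-only negative control; cytarabine 89 µmol/kg positive control. Tumors excised and weighed 24 h after the last dose. ANOVA used for statistics.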

[15] = tested on: Mus musculus; experiment: Toxicity in mouse S180 cells xenografted in ICR mouse assessed as spleen index at 89 umol/kg, ip administered 24 hrs after tumor implantation once daily for 7 consecutive days measured after 24 hrs last post dose; assay type: organism-based, CCRF S-180; settings: in vivo
Outline: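 S180-bearing male ICR mice (n = 12) received 89 µmol/kg i.p. daily in 0.2 ml saline for 7 days. Killed under ether 24 h after the last dose; spleens excised and weighed. Spleen index given as mean ± SD, […] body weight.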

[16] = tested on: HepG2; experiment: Cytotoxicity against human HepG2 cells after 48 hrs by MTT assay; assay type: functional, cell-based; settings: HepG2, 48 h; outline: as §2
[17] = tested on: Mus musculus; experiment: Toxicity in ICR mouse assessed as tremor at > 500 mg/kg, ip after 7 days; assay type: organism-based; parameters: dose 500 mg/kg, route intraperitoneal; settings: in vivo, 168 h; outline: as §1
[18] = tested on: Mus musculus; experiment: Toxicity in mouse S180 cells xenografted in ICR mouse assessed as increase in body weight at 89 umol/kg, ip administered 24 hrs after tumor implantation once daily for 7 consecutive days measured after 24 hrs last post dose; assay type: organism-based, CCRF S-180; settings: in vivo
Outline: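 S180-bearing male ICR mice, n = 12 per group, given 89 µmol/kg i.p. daily in 0.2 ml 0.9% saline for 7 days, starting 24 h after s.c. implantation. Animals weighed daily. Result expressed as body-weight increase from the start of treatment, in g, mean ± SD.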

O=C(O)c1cc2c3ccccc3n(Cc3ccccc3)c2c(CCN[C@@H](Cc2ccccc2)C(=O)O)n1
Activity [1]: Non-toxic | IC50 [2]: 51.7 µM | Activity [3]: Non-toxic | IC50 [4]: 31.8 µM | IC50 [5]: 11 µM | Activity [6]: Non-toxic | inhibition in vivo at 89 µmol/kg [7]: 5.2% | Activity [8]: Non-toxic | Activity [9]: Non-toxic | Activity [10]: Non-toxic | Activity [11]: Non-toxic | Activity [12]: Non-toxic | IC50 [13]: 59.3 µM | Activity [14]: 1.56 g | Activity [15]: 14.4 mg/g | IC50 [16]: 114 µM | Activity [17]: Non-toxic | Activity [18]: 9.74 g

O=C(O)CNCCc1nc(C(=O)O)cc2c3ccccc3n(Cc3ccccc3)c12
Activity [1]: Non-toxic | IC50 [2]: > 400 µM | Activity [3]: Non-toxic | IC50 [4]: > 400 µM | IC50 [5]: 178 µM | Activity [6]: Non-toxic | inhibition in vivo at 89 µmol/kg [7]: 11% | Activity [8]: Non-toxic | Activity [9]: Non-toxic | Activity [10]: Non-toxic | Activity [11]: Non-toxic | Activity [12]: Non-toxic | IC50 [13]: 75.6 µM | Activity [14]: 1.47 g | Activity [15]: 13.1 mg/g | IC50 [16]: > 400 µM | Activity [17]: Non-toxic | Activity [18]: 11.34 g

CSCC[C@H](NCCc1nc(C(=O)O)cc2c3ccccc3n(Cc3ccccc3)c12)C(=O)O
IC50 [2]: 26.5 µM | IC50 [4]: 182 µM | IC50 [5]: 86.4 µM | inhibition in vivo at 89 µmol/kg [7]: 1.5% | IC50 [13]: 100 µM | Activity [14]: 1.63 g | Activity [15]: 11.8 mg/g | IC50 [16]: 108 µM | Activity [18]: 9.12 g

O=C(O)c1cc2c3ccccc3n(Cc3ccccc3)c2c(CCN[C@@H](Cc2ccc(O)cc2)C(=O)O)n1
Activity [1]: Non-toxic | IC50 [2]: 209 µM | Activity [3]: Non-toxic | IC50 [4]: 24 µM | IC50 [5]: 59.3 µM | Activity [6]: Non-toxic | inhibition in vivo at 89 µmol/kg [7]: 48.6% | Activity [8]: Non-toxic | Activity [9]: Non-toxic | Activity [10]: Non-toxic | Activity [11]: Non-toxic | Activity [12]: Non-toxic | IC50 [13]: 72.5 µM | Activity [14]: 0.85 g | Activity [15]: 13.6 mg/g | IC50 [16]: 127 µM | Activity [17]: Non-toxic | Activity [18]: 13.62 g

O=C(O)c1cc2c3ccccc3n(Cc3ccccc3)c2c(CCN2CCC[C@H]2C(=O)O)n1
IC50 [2]: 161 µM | IC50 [4]: 28.4 µM | IC50 [5]: 55.2 µM | inhibition in vivo at 89 µmol/kg [7]: 7.2% | IC50 [13]: 75.5 µM | Activity [14]: 1.53 g | Activity [15]: 12.1 mg/g | IC50 [16]: 107 µM | Activity [18]: 12.07 g

O=C(O)C[C@H](NCCc1nc(C(=O)O)cc2c3ccccc3n(Cc3ccccc3)c12)C(=O)O
Activity [1]: Non-toxic | IC50 [2]: 99.3 µM | Activity [3]: Non-toxic | IC50 [4]: 43.2 µM | IC50 [5]: 13 µM | Activity [6]: Non-toxic | inhibition in vivo at 89 µmol/kg [7]: 34.7% | Activity [8]: Non-toxic | Activity [9]: Non-toxic | Activity [10]: Non-toxic | Activity [11]: Non-toxic | Activity [12]: Non-toxic | IC50 [13]: 69 µM | Activity [14]: 1.08 g | Activity [15]: 13 mg/g | IC50 [16]: 114 µM | Activity [17]: Non-toxic | Activity [18]: 10.11 g

CC(C)[C@@H](NCCc1nc(C(=O)O)cc2c3ccccc3n(Cc3ccccc3)c12)C(=O)O
IC50 [2]: 290 µM | IC50 [4]: > 400 µM | IC50 [5]: 175 µM | inhibition in vivo at 89 µmol/kg [7]: 53.8% | IC50 [13]: 199 µM | Activity [14]: 0.76 g | Activity [15]: 10.2 mg/g | IC50 [16]: > 400 µM | Activity [18]: 10.23 g

C[C@@H](O)[C@H](NCCc1nc(C(=O)O)cc2c3ccccc3n(Cc3ccccc3)c12)C(=O)O
Activity [1]: Non-toxic | IC50 [2]: 221 µM | Activity [3]: Non-toxic | IC50 [4]: 50.4 µM | IC50 [5]: 218 µM | Activity [6]: Non-toxic | inhibition in vivo at 89 µmol/kg [7]: -29.1% | Activity [8]: Non-toxic | Activity [9]: Non-toxic | Activity [10]: Non-toxic | Activity [11]: Non-toxic | Activity [12]: Non-toxic | IC50 [13]: 86.4 µM | Activity [14]: 2.12 g | Activity [15]: 11.4 mg/g | IC50 [16]: > 400 µM | Activity [17]: Non-toxic | Activity [18]: 11.37 g
